What was measured:
Format in all cases: functional
Details in all cases: 144 h
Botrytis cinerea [1] = test: Antifungal activity against Botryotinia fuckeliana assessed as radial growth inhibition at 50 ug/mL measured after 6 days
Method in brief: (§1)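 Radial growth inhibition of B. cinerea on glucose-malt-peptone agar (61 g/L, pH 6.5-7.0) in 9 cm dishes. Compound in acetone added to the medium at final 50-200 μg/mL, with equal acetone in the controls. A 5 mm mycelial disc from an actively growing culture was placed centrally. Growth was followed for 6 days; % inhibition from mean colony diameter versus untreated control. Triplicate, repeated at least three times.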

Botrytis cinerea [2] = test: Antifungal activity against Botryotinia fuckeliana assessed as radial growth inhibition at 100 ug/mL measured after 6 days; method in brief: as §1
Botrytis cinerea [3] = test: Antifungal activity against Botryotinia fuckeliana assessed as radial growth inhibition at 200 ug/mL measured after 6 days; method in brief: as §1

In the case of `O=C(NN1Cc2ccccc2C1)c1ccccc1F`, the inhibition at 50 µg/mL (Botrytis cinerea [1]) is reported as 42%, the inhibition at 100 µg/mL (Botrytis cinerea [2]) is reported as 50% and the inhibition at 200 µg/mL (Botrytis cinerea [3]) is reported as 91%.
`O=C(NN(Cc1ccccc1)Cc1ccccc1)c1ccccc1Cl` showed an inhibition at 50 µg/mL (Botrytis cinerea [1]) of 31%, an inhibition at 100 µg/mL (Botrytis cinerea [2]) of 42% and an inhibition at 200 µg/mL (Botrytis cinerea [3]) of 86%.
`CN(C)NC(=O)c1ccccc1I` was tested, and the inhibition at 50 µg/mL (Botrytis cinerea [1]) was 19%, the inhibition at 100 µg/mL (Botrytis cinerea [2]) was 28% and the inhibition at 200 µg/mL (Botrytis cinerea [3]) was 33%.
`CN(C)NC(=O)c1ccccc1F` gave an inhibition at 50 µg/mL (Botrytis cinerea [1]) of 12%, an inhibition at 100 µg/mL (Botrytis cinerea [2]) of 22% and an inhibition at 200 µg/mL (Botrytis cinerea [3]) of 32%.
For `CN(C)NC(=O)c1ccccc1Cl`, the inhibition at 50 µg/mL (Botrytis cinerea [1]) was 0%, the inhibition at 100 µg/mL (Botrytis cinerea [2]) was 0% and the inhibition at 200 µg/mL (Botrytis cinerea [3]) was 33%.
Work on `O=C(NN(Cc1ccccc1)Cc1ccccc1)c1ccccc1I` yielded an inhibition at 50 µg/mL (Botrytis cinerea [1]) of 27%, an inhibition at 100 µg/mL (Botrytis cinerea [2]) of 50% and an inhibition at 200 µg/mL (Botrytis cinerea [3]) of 82%.
With `Cc1ccccc1C(=O)NN(Cc1ccccc1)Cc1ccccc1` the inhibition at 50 µg/mL (Botrytis cinerea [1]) was 48%, the inhibition at 100 µg/mL (Botrytis cinerea [2]) was 55% and the inhibition at 200 µg/mL (Botrytis cinerea [3]) was 88%.
With `O=C(NN1CCCCC1)c1ccccc1F` the inhibition at 50 µg/mL (Botrytis cinerea [1]) was 46%, the inhibition at 100 µg/mL (Botrytis cinerea [2]) was 51% and the inhibition at 200 µg/mL (Botrytis cinerea [3]) was 51%.
`O=C(NN1CCCCC1)c1ccccc1Cl` gave an inhibition at 50 µg/mL (Botrytis cinerea [1]) of 36%, an inhibition at 100 µg/mL (Botrytis cinerea [2]) of 40% and an inhibition at 200 µg/mL (Botrytis cinerea [3]) of 57%.
`O=C(NN1CCCCC1)c1ccccc1I` gave an inhibition at 50 µg/mL (Botrytis cinerea [1]) of 33%, an inhibition at 100 µg/mL (Botrytis cinerea [2]) of 42% and an inhibition at 200 µg/mL (Botrytis cinerea [3]) of 46%.
`COc1ccccc1C(=O)NN1CCCCC1` was tested, and the inhibition at 50 µg/mL (Botrytis cinerea [1]) was 38%, the inhibition at 100 µg/mL (Botrytis cinerea [2]) was 47% and the inhibition at 200 µg/mL (Botrytis cinerea [3]) was 51%.
`O=C(NN(Cc1ccccc1)Cc1ccccc1)c1ccccc1` [N',N'-DIBENZYLBENZOHYDRAZIDE] was tested, and the inhibition at 50 µg/mL (Botrytis cinerea [1]) was 10%, the inhibition at 100 µg/mL (Botrytis cinerea [2]) was 42% and the inhibition at 200 µg/mL (Botrytis cinerea [3]) was 44%.
In the case of `CN(C)NC(=O)c1ccccc1` [N',N'-DIMETHYLBENZOHYDRAZIDE], the inhibition at 50 µg/mL (Botrytis cinerea [1]) is reported as 24%, the inhibition at 100 µg/mL (Botrytis cinerea [2]) is reported as 45% and the inhibition at 200 µg/mL (Botrytis cinerea [3]) is reported as 51%.
`O=C(NN1CCCCC1)c1ccccc1` [N-PIPERIDINOBENZAMIDE] gave an inhibition at 50 µg/mL (Botrytis cinerea [1]) of 37%, an inhibition at 100 µg/mL (Botrytis cinerea [2]) of 43% and an inhibition at 200 µg/mL (Botrytis cinerea [3]) of 45%.
